Source: PMC5558615 (ChemMedChem, 2015)
Numbering of substitutions follows the chain as printed.

How the values were obtained:
saposin B (sapB) [1] = biological target: T1, saposin B (sapB) (Homo sapiens, UniProt P07602, E263A); test: ITC, two sets of independent sites fit; assay type: binding
T1 sequence (P07602 195-273 E263A): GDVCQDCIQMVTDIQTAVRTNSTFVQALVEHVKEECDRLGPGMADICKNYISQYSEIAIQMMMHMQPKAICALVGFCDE

saposin B (sapB) [2] = biological target: T2, saposin B (sapB) (Homo sapiens, UniProt P07602); test: ITC, two sets of independent sites fit; assay type: binding
T2 sequence (P07602 195-273): T1 sequence (P07602 195-273 E263A) with A69E
In short: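 Ligand-into-buffer control titrations were used in the analysis. Integrated heats were plotted against the ligand/sapB dimer molar ratio and fitted to two independent site sets. Strong-site parameters were reported; for the weak set, only n2·K2·ΔH2.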

saposin B = test: crystal structure

| Molecule | Kd (saposin B (sapB) [1]) [µM] | Kd (saposin B (sapB) [2]) [µM] | stoichiometry N (saposin B) |
| --- | --- | --- | --- |
| CCN(CC)CCC[C@@H](C)Nc1ccnc2cc(Cl)ccc12 [chloroquine] | 23.1 | 31.8 | – |
| saposin B (natural protein) | – | – | 2 |
